From PubChem
Sampled rows, rich in hits. Any-hit rate of the full collection: about 3.5%.
Env fusion inh: inhibitors of HIV-1 Env-driven cell-cell fusion, primary screen, HeLa-JRFL effector, CEM21 target cells, luciferase | inhibition, % at 12.3 µM | 360,000 compounds, 1.1% hits;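 active means mean replicate inhibition score of at least 50 and every replicate individually at or above 50; inconclusive means only one of the two criteria met; inactive means mean below 50 and not all replicates reaching 50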;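 further: 0% = plate neutral controls and 100% = maraviroc near 300 nM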
PglD inh: C. jejuni PglD acetyltransferase inhibitors, primary screen, biochemical, DTNB colorimetric, single point. UDP-N-acetylbacillosamine N-acetyltransferase PglD (Campylobacter jejuni). purified PglD enzyme, DTNB colorimetric CoA detection. 360,000 compounds, 0.098% hits. inhibition, % at 12.5 µM; in the data active means inhibition above about 16%, passing the limit was not always enough; inconclusive means no clear call, values can overlap the other calls
PGC1a acetyl inh: inhibitors of PGC1a acetylation signal, primary screen, cell-based, U2OS, AlphaScreen, inhibitor mode | AID 651687, 2012 | AlphaScreen anti-acetyl-lysine; with virally co-expressed GCN5 acetyltransferase | 350,000 compounds, 0.17% hits | inhibition, % at 15.6 µM;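 active means every replicate shows inhibition of at least 40%; inconclusive means mean inhibition at least 40% but some replicate below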;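 further: 0% = neutral control wells and 100% = positive control wells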
rRNA inh HTS: reduced GFP signal of wild-type E. coli, primary screen, bacterial rRNA inhibitor project, GFP/RFP fluorescence, OD600, single point; E. coli WT GFP vs humanized-ribosome RFP mutants, 24 h; hits give low values; DMSO median 0, no signal -100; GFP signal change (wild-type ribosome), % (concentration not given with the values); 350,000 compounds, 1.6% hits; AID 720706, 2013;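 active means significant combined selectivity score with lowered wild-type GFP, culture density cut under 30%, mutant RFP and density less affected; inactive means any of these conditions unmet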
FN deposition inh: inhibitors of fibronectin matrix deposition, primary screen, AH1F cells, Alexa488-fibronectin fluorescence, plate reader; inhibition, % at 12.6 µM; 350,000 compounds, 0.086% hits; AH1F fibroblasts, overnight; AID 743247, 2014;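 active means mean inhibition across replicates of 30% or more, regardless of how many single replicates reach that level; inconclusive means mean under 30% yet at least half of replicates reach 30%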;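 further: positive control wells lacked labelled fibronectin entirely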
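Material: AH1F fibroblasts assembling fluorescent fibronectin matrix; amount: 10000 AH1F cells/well; medium: DMEM, 2% serum; reagent: Alexa488-fibronectin, 24 nM final in well; dosing: single compound dose, delivered by pin transfer; incubation: 1 h adhesion, overnight exposure; detection: fluorescence after three HBSS washes, excitation 485 nm, emission 525 nm; measure: fibronectin deposition inhibition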
DENV2 CPE rescue: inhibitors of DENV2 cytopathic effect, primary screen, cell-based, plate reader, single concentration; DENV2-infected cells, cytopathic effect rescue; CPE inhibition, % at 9.99 µM; 350,000 compounds, 1.7% hits; in the data active means CPE inhibition above about 20%, passing the limit was not always enough; inconclusive means no clear call, values can overlap the other calls; tested in BHK-21 cells;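 further: 0% = median of neutral control wells and 100% = median of positive control wells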
Active calls of the source: *; ? = inconclusive; . = no result given; ! = a repeat was not active; [ ] = another dose, or the depositor's remark.

SMILES	Env fusion inh	PglD inh	PGC1a acetyl inh	rRNA inh HTS	FN deposition inh	DENV2 CPE rescue
CN(C)CCCN(C(=O)c1ccc(S(=O)(=O)N(C)Cc2ccccc2)cc1)c1nc2c(F)cccc2s1	0.1	5.7	-7.5	-32.9*	8.2	15.4
O=C(CCCN1C(=O)/C(=C/c2ccccc2Cl)SC1=S)NNC(=O)c1ccccc1	29.6	-4.6	0.5	2.8	8.0	?
CO[C@H](CN(C)C(=O)C1CCOCC1)[C@@H](C)CN(C(=O)Nc1ccc(C(F)(F)F)cc1)[C@@H](C)CO	.	-3.6	11.0	-57.6	-12.4	-0.3
C#CCn1c(S(=O)(=O)Cc2ccc(F)cc2)nc(-c2ccccc2)c1-c1ccccc1	66.2*	0.3	-35.3	.	-7.4	.
Nc1ccc(Oc2cc(N)cc(Oc3ccccc3)c2)cc1	-55.2	-0.7	.	-20.8*	4.0	-9.3
Brc1ccc(Nc2nc(-c3cccnc3)cs2)cc1	-67.5	.	-2.7	-24.0*	-7.2	-3.4
CO[C@H]1CN(C)C(=O)c2cc(NC(=O)C3CCC3)ccc2OC[C@@H](C)N(Cc2ccncc2)C[C@@H]1C	-57.9[16.7 µM]	-3.1	-0.5	0.2	-4.6	52.0*
COc1cccc(/C=C2\Oc3cc(OCC(=O)N4CCCCC4)ccc3C2=O)c1OC	4.3	0.3	.	-30.0	1.5	2.2
Cc1cc(C(=O)Nc2cccc3c2O[C@H](CN(C)C(=O)Nc2c(C)noc2C)[C@@H](C)CN([C@@H](C)CO)C3=O)n(C)n1	.	-4.0	6.2	2.9	-5.3	-5.1
N#C[C@H]1[C@H](c2ccc(C#Cc3ccc(F)cc3)cc2)[C@H](CO)N1C(=O)C1CC1	-2.2[16.7 µM]	0.0	-12.7	1.1	-2.3	-5.2
CC(C)c1ccc(OCc2cccc(C(=O)N/N=C/c3cccnc3)c2)cc1	.	-6.2	3.2	-15.8	2.8	6.3
C/C(=N\N)c1c(-c2ccccc2)c2cc(C)ccc2[nH]c1=O	5.1	-10.7	8.3	15.0	3.0	-2.6
CCNC(=O)C[C@H]1CC[C@@H]2[C@H](COc3ccc(NC(=O)Nc4ccc(Cl)cc4)cc3C(=O)N2C)O1	-12.7[16.7 µM]	1.7	-8.1	-2.4	-27.2	-3.6
CCN(CCNC(=O)C1CCN(Cc2nc(-c3cccc(Cl)c3)oc2C)CC1)c1ccccc1	55.3*	-1.5	-10.0	.	8.1	.
Cc1ccc(S(=O)(=O)CCC(=O)NCc2ccccc2)cc1	5.6	.	.	2.0	4.0	22.3*
C/C=C/c1ccc([C@H]2[C@@H](CO)N(CCC(F)(F)F)C23CN(C(=O)COC)C3)cc1	.	.	-0.1	-1.2	.	-6.8
CC(C)NC(=O)Nc1ccc2c(c1)CC(=O)N([C@@H](C)CO)C[C@H](C)[C@H](CN(C)S(=O)(=O)c1ccccc1)O2	23.2[16.7 µM]	-1.5	3.7	1.2	.	0.3
Cc1cc(C(=O)N2CCC(Cc3ccccc3)CC2)ccc1[N+](=O)[O-]	.	-10.4	-5.6	-31.0*	.	-7.0
C[C@@H]1CN([C@H](C)CO)C(=O)c2cc(NC(=O)Nc3ccc4c(c3)OCO4)ccc2O[C@@H](C)CCCCO[C@H]1CN(C)Cc1ccc(Cl)c(Cl)c1	62.6*[16.7 µM]	-1.2	-1.9	-2.7	.	1.5
CCC(CO)Oc1cc(NC(=O)c2ccc(N)cc2)c2ncn(C(C)C)c2c1 (stereo not given)	5.7	0.4	7.5	-20.0*	7.9	9.6
CN(C)CC(=O)N1[C@H](C#N)[C@H](c2ccc(-c3cccc(C(=O)N(C)C)c3)cc2)[C@H]1CO	-0.7[16.7 µM]	0.1	6.4	5.5	-2.4	0.6
CCOc1ccc(-n2c(=S)sc3c(=O)[nH]c(SCC(=O)N4CCC(C)CC4)nc32)cc1	3.6	1.7	6.2	-25.1*	-1.3	.
CCN1[C@H](C(=O)OC)[C@@H](CO)[C@@H]2Cn3c(ccc(-c4cncnc4)c3=O)[C@@H]21	.	-1.3	.	-1.5	.	16.7
CCC(=O)N1C[C@H](C)[C@H](OC)CN(C)C(=O)c2ccc(NC(=O)Nc3cccc(F)c3)cc2OC[C@H]1C	.	-5.5	-7.0	-7.4	-4.2	-8.6
COC(=O)c1cc(C(=O)OC)n(Cc2ccc(F)cc2)c1C	2.8	2.4	.	-40.5*	11.5	7.7
SMILES	Env fusion inh	PglD inh	PGC1a acetyl inh	rRNA inh HTS	FN deposition inh	DENV2 CPE rescue
Cc1cc(Cl)ccc1OCC(=O)N1CCCCC1	.	1.5	10.0	.	.	.
CC(C)NC(=O)Nc1ccc2c(c1)C(=O)N([C@H](C)CO)C[C@H](C)[C@H](CN(C)CC1CC1)OCCCC[C@@H](C)O2	0.5[16.7 µM]	21.2	-5.0	2.5	.	106.6*
O=C(COc1ccc(Cl)cc1Cl)NC(=S)N1CCCc2ccccc21	.	.	.	-25.8*	.	-7.3
Cc1ccc(NC(=O)C2CCN(S(C)(=O)=O)CC2)cc1Cl	-14.0	5.7	5.9	-7.8	3.5	29.2*
C[C@@H]1CCCCO[C@H](CN(C)C(=O)c2ccncc2)[C@H](C)CN([C@@H](C)CO)C(=O)c2cc(NS(C)(=O)=O)ccc2O1	-11.4[16.7 µM]	-2.1	10.3	2.0	.	-4.6
Cc1ccc(S(=O)(=O)Nc2ccc3c(c2)C(=O)N([C@@H](C)CO)C[C@@H](C)[C@@H](CN(C)CC2CC2)OCCCC[C@@H](C)O3)cc1	4.9	2.3	-9.8	7.4	-16.1	62.7*!
CC(=O)Nc1ccc(NC(=O)CN(c2ccc(C34CC5CC(CC(C5)C3)C4)cc2)S(C)(=O)=O)cc1	92.9*	6.6	4.3	.	2.4	.
CN(C)C(=O)C[C@@H]1C[C@H]2c3cc(NC(=O)Nc4ccc(C(F)(F)F)cc4)ccc3O[C@H]2[C@H](CO)O1	.	4.8	-35.2	-8.2	-10.6	3.0
C=CCN1Cc2ccccc2[C@@H]2OC(c3ccc(OCCCO)cc3)=N[C@]2(Cc2ccccc2)C1=O	44.0[16.7 µM]	-0.7	-0.3	.	.	-2.1
Nc1ccc(N2C(=O)c3ccccc3C2=O)c(Cl)c1	9.5	5.7	.	0.6	3.5	38.5*
COc1ccc(S(=O)(=O)N2CCCCC2c2cc(C(=O)Nc3ccccc3Cl)no2)cc1 (stereo not given)	25.5	-6.5	-3.1	-0.6	-6.4	-2.1
O=C(CSc1nc2scc(-c3ccccc3)c2c(=O)[nH]1)N1CCCCC1	-2.2	-4.7	3.1	-35.3*	-8.4	0.5
Cc1ccc2c(CC(=O)OC(C)C(=O)Nc3ncc(Cl)cc3Cl)coc2c1 (stereo not given)	.	19.6	7.7	-19.9	1.8	78.7*
O=C(NNC(=O)c1ccccc1O)c1cc2ccccc2o1	-23.8	0.4	2.8	-30.7*	7.3	3.7
